According to paper PMC2196299 (The Journal of Experimental Medicine, 1997):

Key:
[1] = target: T1, human TAP (Homo sapiens, UniProt Q03518+Q03519); experiment: TAP-dependent peptide translocation assay in SLO-permeabilized human cells; assay type: cell-based
T1 sequence (Q03518 1-748): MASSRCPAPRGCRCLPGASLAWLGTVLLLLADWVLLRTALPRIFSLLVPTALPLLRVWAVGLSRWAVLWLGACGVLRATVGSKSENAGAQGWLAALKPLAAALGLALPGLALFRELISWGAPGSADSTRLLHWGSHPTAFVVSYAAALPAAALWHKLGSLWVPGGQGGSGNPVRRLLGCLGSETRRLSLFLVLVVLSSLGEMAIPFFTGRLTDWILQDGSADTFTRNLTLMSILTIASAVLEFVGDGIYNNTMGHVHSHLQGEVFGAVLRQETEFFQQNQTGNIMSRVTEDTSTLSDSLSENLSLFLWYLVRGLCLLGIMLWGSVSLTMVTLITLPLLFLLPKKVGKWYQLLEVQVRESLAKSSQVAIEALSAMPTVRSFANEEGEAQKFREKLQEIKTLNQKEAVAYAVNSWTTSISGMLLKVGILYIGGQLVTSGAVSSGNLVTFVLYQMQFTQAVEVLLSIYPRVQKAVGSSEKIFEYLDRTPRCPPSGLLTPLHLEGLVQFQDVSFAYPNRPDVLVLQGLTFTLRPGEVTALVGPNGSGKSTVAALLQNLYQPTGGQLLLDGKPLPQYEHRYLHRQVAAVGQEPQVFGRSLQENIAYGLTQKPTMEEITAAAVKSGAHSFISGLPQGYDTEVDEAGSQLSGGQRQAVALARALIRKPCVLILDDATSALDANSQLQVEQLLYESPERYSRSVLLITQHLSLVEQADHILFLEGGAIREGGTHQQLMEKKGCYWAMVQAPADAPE
T1 sequence (Q03519 1-686): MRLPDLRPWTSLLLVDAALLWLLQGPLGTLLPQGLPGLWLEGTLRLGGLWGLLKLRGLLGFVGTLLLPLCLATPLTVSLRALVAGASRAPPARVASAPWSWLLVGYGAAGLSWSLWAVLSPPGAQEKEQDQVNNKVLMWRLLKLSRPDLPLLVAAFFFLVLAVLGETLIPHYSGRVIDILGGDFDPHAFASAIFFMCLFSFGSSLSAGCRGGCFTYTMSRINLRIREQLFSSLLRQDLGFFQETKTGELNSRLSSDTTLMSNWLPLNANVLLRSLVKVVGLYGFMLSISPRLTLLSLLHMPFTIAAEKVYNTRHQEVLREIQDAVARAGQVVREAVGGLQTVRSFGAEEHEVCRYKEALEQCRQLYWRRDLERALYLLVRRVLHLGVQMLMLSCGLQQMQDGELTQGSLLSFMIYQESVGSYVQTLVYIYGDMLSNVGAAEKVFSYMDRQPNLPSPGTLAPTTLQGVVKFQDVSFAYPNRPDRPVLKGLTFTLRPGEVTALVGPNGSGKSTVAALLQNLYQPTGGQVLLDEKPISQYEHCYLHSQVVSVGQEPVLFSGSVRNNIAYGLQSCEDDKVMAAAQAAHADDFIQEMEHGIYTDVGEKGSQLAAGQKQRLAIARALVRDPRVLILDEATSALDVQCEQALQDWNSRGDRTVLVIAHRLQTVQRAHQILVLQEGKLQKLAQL
Summary of the method: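 Hmy2.C1R cells washed in KCl/Hepes transport buffer (pH 7.3) at 4°C, then permeabilized with streptolysin O (2 U/ml, 10 min, 37°C). 10^6 cells/sample incubated 10 min at 37°C with chloramine T-iodinated peptide library, ATP-generating system and test compound (3.3 μM, or a concentration series). Stopped with ice-cold EDTA/azide buffer, NP-40 lysed, Con A–Sepharose capture, γ counting. Percent of no-inhibitor transport, duplicates.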

[2] = target: T2, human TAP1+2 (Homo sapiens, UniProt Q03518+Q03519); assay type: binding
T2 sequence (Q03518 1-748): T1 sequence (Q03518 1-748)
T2 sequence (Q03519 1-686): T1 sequence (Q03519 1-686)

[3] = target: T3, murine TAP (Mus musculus, UniProt P21958+P36371); conditions: cited from earlier work
T3 sequence (P21958 1-724): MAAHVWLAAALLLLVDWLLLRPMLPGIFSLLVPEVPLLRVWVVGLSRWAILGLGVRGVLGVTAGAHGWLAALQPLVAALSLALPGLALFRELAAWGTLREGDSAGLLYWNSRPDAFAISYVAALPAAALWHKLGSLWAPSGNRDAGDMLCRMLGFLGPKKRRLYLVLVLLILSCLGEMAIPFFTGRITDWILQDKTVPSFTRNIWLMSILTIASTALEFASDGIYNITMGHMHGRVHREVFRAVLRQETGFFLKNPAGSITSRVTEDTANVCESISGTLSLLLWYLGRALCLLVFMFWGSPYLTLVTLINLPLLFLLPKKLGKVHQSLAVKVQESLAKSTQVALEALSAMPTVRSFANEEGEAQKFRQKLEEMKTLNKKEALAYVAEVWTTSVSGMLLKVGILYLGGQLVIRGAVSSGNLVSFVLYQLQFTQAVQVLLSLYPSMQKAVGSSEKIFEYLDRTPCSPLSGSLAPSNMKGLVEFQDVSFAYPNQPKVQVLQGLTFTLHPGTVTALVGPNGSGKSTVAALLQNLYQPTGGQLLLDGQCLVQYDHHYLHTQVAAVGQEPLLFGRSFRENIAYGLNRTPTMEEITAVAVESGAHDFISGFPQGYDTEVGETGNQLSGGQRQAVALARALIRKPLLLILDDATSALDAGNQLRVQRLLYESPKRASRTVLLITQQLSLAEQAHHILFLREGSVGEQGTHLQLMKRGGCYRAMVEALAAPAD
T3 sequence (P36371 1-702): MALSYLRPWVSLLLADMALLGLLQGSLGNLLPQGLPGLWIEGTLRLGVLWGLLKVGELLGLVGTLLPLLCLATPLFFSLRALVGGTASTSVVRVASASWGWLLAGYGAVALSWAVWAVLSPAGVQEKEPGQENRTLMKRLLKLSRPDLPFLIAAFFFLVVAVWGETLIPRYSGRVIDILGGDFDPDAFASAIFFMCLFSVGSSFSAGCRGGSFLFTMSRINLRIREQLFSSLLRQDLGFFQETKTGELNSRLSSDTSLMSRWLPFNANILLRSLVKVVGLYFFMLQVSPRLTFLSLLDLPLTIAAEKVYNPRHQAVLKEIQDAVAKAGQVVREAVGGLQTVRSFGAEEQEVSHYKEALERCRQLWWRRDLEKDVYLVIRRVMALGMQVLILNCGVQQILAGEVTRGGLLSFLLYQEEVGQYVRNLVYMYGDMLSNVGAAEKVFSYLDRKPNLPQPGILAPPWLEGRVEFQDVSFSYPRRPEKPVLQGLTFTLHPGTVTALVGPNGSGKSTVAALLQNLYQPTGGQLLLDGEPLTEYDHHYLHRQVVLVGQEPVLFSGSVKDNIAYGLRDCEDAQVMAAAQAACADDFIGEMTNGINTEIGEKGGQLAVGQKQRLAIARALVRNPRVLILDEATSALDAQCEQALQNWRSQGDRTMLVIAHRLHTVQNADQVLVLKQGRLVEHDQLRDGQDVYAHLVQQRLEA

| Substance | TAP subunits labeled by cross-linking [2] | ability to block or inhibit mouse TAP [3] | further results |
| --- | --- | --- | --- |
| 1–35 Tpa: 1–35-mer polypeptide with photoactivable phenylalanine analogue Tpa coupled to its NH2 terminus | Both TAP1 and TAP2 subunits were photolabeled |  | block of TAP function compared with the unmodified 1–35 polypeptide ([1]; data not shown): less efficiently |
| ^125I-labeled Tyr21 1–35 polypeptide: 1–35 polypeptide labeled with 125I at Tyr 21 | only TAP1 crosslinks |  |  |
| rICP47: recombinant ICP47 from HSV-1 |  | unable to block |  |
| 1–35: peptide corresponding to residues 1–35 of ICP47 |  |  | concentration at which full inhibition had just been reached ([1]; human cell line Hmy2.C1R, chosen for the alanine scan, Fig. 3 D): 3.3 µM |
| N-acetylated ICP47-1–53: ICP47-1–53 N-acetylated on the resin |  |  | effect of N-acetylation on the ability to inhibit TAP ([1]; human cell line Hmy2.C1R, compared with 1–53 polypeptide, Fig. 3 E): no effect |
| ICP47: herpes simplex virus immediate early protein, 87–amino acid cytosolic polypeptide, inhibitor of TAP |  | inability |  |
